The source made the active and inactive calls. The calls are words filed in the database; no cut-off is given here.
How the values were obtained:
HepG2 [1] = assay: Protection against AfB1-induced toxicity in human HepG2 cells assessed as live cell area at 5 uM measured after 48 hrs by calcein-AM/Hoechst 33342 staining based high-content imaging analysis relative to control; type: functional
HepG2 [2] = assay: Protection against AfB1-induced toxicity in human HepG2 cells assessed as increase in live cell area at >5 uM measured after 48 hrs by calcein-AM/Hoechst 33342 staining based high-content imaging analysis relative to control; type: functional
HepG2 [3] = assay: Protection against AfB1-induced toxicity in human HepG2 cells assessed as live cell area at 0.5 uM measured after 48 hrs by calcein-AM/Hoechst 33342 staining based high-content imaging analysis relative to control; type: functional
HepG2 [4] = assay: Protection against AfB1-induced toxicity in human HepG2 cells assessed as increase in live cell area at >0.5 uM measured after 48 hrs by calcein-AM/Hoechst 33342 staining based high-content imaging analysis relative to control; type: functional
HepG2 [5] = assay: Protection against AfB1-induced toxicity in human HepG2 cells assessed as increase in live cell area measured after 48 hrs by calcein-AM/Hoechst 33342 staining based high-content imaging analysis; type: functional
HepG2 [6] = assay: Increase in live cell area in human HepG2 cells measured after 48 hrs by calcein-AM/Hoechst 33342 staining based high-content imaging analysis; type: functional
HepG2 [7] = assay: Protection against AfB1-induced toxicity in human HepG2 cells assessed as live cell area at 50 uM measured after 48 hrs by calcein-AM/Hoechst 33342 staining based high-content imaging analysis relative to control; type: functional
HepG2 [8] = assay: Protection against AfB1-induced toxicity in human HepG2 cells assessed as live cell area at 12.5 uM measured after 48 hrs by calcein-AM/Hoechst 33342 staining based high-content imaging analysis relative to control; type: functional
HepG2 [9] = assay: Protection against AfB1-induced toxicity in human HepG2 cells assessed as increase in live cell area at >12.5 uM measured after 48 hrs by calcein-AM/Hoechst 33342 staining based high-content imaging analysis relative to control; type: functional
HepG2 [10] = assay: Toxicity in human HepG2 cells measured after 48 hrs by calcein-AM/Hoechst 33342 staining based high-content imaging analysis; type: cell-based; conditions: hepg2, 48 h
HepG2 [11] = assay: Protection against AfB1-induced toxicity in 3D-spheroids of human HepG2 cells assessed as live cell area at 10 uM measured after 3 days by calcein-AM/Hoechst 33342 staining based high-content imaging analysis relative to control; type: functional
In short: (§1)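 HepG2 spheroids: 1000 cells/well in ultralow-attachment plates, grown 4 days to tight spheroids, then test compounds (10 μM) plus AfB1 in complete EMEM for 3 further days. Calcein AM/Hoechst staining and high-content imaging of viability and live spheroid size. Live cell area relative to DMSO vehicle-only spheroids; n = 3.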

HepG2 [12] = assay: Protection against AfB1-induced morphological changes in 3D-spheroids of human HepG2 cells up to 10 uM measured after 3 days by calcein-AM/Hoechst 33342 staining based microscopic analysis; type: functional, cell-based; in short: as §1

Structure (SMILES): COc1cc(O)cc(OC)c1
- %max (HepG2 [1]): 37%
- Activity (HepG2 [2]): inactive

Structure (SMILES): CC(C)c1nc(CN(C)C(=O)N[C@H](C(=O)N[C@@H](Cc2ccccc2)C[C@H](O)[C@H](Cc2ccccc2)NC(=O)OCc2cncs2)C(C)C)cs1 [RITONAVIR]
- %max (HepG2 [3]): 72%
- Activity (HepG2 [4]): inactive

Structure (SMILES): Cc1c(-c2cnccn2)ssc1=S
- Activity (HepG2 [5]): Active
- Activity (HepG2 [6]): Active

Structure (SMILES): COC1=C(O)c2c(O)cc(C)c3c(O)cc(O)c(c23)C1=O
- %max (HepG2 [1]): 20.5%
- Activity (HepG2 [2]): inactive

Structure (SMILES): COC(=O)c1cc(O)cc(OC)c1C(=O)c1c(O)cc(C)cc1OC
- %max (HepG2 [7]): 68.3%

Structure (SMILES): Cc1cc(O)cc2oc(=O)c3c(O)cc(O)cc3c12 [ALTERNARIOL]
- %max (HepG2 [3]): 15.2%
- Activity (HepG2 [4]): inactive

Structure (SMILES): CC(=O)N[C@@H](CS)C(=O)O
- Activity (HepG2 [5]): Active
- Activity (HepG2 [6]): Active

Structure (SMILES): COc1ccc(C(=O)c2ccccc2)c(O)c1 [OXYBENZONE]
- %max (HepG2 [8]): 61.6%
- Activity (HepG2 [9]): inactive

Structure (SMILES): COc1cc(O)c2c(=O)oc3cc(O)c(O)cc3c2c1
- %max (HepG2 [7]): 65.7%
- Activity (HepG2 [10]): Toxic

Structure (SMILES): COc1ccc(C(=O)c2ccc(OC)cc2O)c(O)c1
- %max (HepG2 [7]): 53.9%

Structure (SMILES): COc1cc(O)c2c(=O)oc3cc(O)cc(C)c3c2c1
- Activity (HepG2 [11]): 95%
- %max (HepG2 [7]): 67%
- Activity (HepG2 [12]): Active
- Activity (HepG2 [10]): Non-Toxic

Structure (SMILES): COc1cc(C(O)c2ccccc2)ccc1O (centres undefined)
- %max (HepG2 [7]): 41%

Structure (SMILES): COc1cc(O)c2c(=O)c3ccccc3oc2c1
- %max (HepG2 [1]): 63.9%
- Activity (HepG2 [11]): 72%
- Activity (HepG2 [12]): Active
- Activity (HepG2 [2]): inactive
- Activity (HepG2 [10]): Toxic

Structure (SMILES): COc1ccc(C(=O)NCc2cccnc2)c(O)c1
- %max (HepG2 [3]): 33.5%
- Activity (HepG2 [4]): inactive

Structure (SMILES): COc1cc(C(=O)c2ccccc2)ccc1O
- %max (HepG2 [7]): 60.2%

Structure (SMILES): COc1cc(OC)c2c(O)c3c(=O)cc(C)oc3cc2c1 [RUBROFUSARIN B]
- %max (HepG2 [3]): 64.9%
- Activity (HepG2 [10]): Toxic
- Activity (HepG2 [4]): inactive

Reference: ChEMBL document CHEMBL4392876, “Natural-Product-Inspired Compounds as Countermeasures against the Liver Carcinogen Aflatoxin B1” (J Nat Prod, 2019)
